Measurements as given in the M2OR odorant receptor database.

Key:
Conditions in all cases: stereoisomer not certain
OR10G2 (Homo sapiens) = biological target: T1, OR10G2 (Homo sapiens) (UniProt Q8NGC3)
T1 sequence (whole entry): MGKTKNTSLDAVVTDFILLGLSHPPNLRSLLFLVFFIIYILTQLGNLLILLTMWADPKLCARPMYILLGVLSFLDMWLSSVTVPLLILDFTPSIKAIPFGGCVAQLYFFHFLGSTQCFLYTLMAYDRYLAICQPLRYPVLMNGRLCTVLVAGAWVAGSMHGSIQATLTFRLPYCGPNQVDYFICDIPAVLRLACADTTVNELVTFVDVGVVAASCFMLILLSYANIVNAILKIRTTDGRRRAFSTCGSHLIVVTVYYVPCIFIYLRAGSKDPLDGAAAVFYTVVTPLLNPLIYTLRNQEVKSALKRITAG
In short: (§1)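 Whether a receptor–molecule pair is responsive (active) rests on the original authors' judgment that its measured signal was statistically different from baseline. Pairs without that judgment are non-responsive (inactive). Sources used varied assay methods, commonly transient luciferase assays in mammalian cell lines.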

OR10G3 (Homo sapiens) = biological target: T2, OR10G3 (Homo sapiens) (UniProt Q8NGC4)
T2 sequence (whole entry): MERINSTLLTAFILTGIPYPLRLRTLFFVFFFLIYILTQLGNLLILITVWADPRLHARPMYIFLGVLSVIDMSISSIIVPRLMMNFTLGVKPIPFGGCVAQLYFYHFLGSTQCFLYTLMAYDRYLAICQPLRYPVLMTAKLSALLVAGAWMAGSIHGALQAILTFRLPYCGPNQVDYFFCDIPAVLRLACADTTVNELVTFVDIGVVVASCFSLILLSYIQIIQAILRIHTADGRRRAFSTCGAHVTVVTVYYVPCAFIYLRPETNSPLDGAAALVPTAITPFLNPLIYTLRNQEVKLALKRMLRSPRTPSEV
In short: as §1

OR10G4 (Homo sapiens) = biological target: T3, OR10G4 (Homo sapiens) (UniProt Q8NGN3)
T3 sequence (whole entry): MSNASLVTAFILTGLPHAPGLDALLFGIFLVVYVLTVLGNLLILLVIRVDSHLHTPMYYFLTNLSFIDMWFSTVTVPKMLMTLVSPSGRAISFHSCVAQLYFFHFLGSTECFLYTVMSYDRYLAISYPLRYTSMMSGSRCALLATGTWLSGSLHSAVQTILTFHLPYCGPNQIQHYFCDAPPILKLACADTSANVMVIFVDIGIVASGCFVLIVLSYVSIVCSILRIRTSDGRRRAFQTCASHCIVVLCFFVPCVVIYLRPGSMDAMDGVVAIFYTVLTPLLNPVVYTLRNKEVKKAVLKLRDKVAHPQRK
In short: as §1

OR10G6 (Homo sapiens) = biological target: T4, OR10G6 (Homo sapiens) (UniProt Q8NH81)
T4 sequence (whole entry): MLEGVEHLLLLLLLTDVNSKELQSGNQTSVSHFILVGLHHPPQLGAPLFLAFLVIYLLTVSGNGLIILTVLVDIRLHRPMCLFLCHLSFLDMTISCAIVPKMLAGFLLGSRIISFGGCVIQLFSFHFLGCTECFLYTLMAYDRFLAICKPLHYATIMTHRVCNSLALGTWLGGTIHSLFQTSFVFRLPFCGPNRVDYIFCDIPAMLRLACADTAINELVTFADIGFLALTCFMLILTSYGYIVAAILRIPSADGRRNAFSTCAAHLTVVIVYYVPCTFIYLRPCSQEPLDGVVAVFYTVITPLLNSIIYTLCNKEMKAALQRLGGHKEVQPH
In short: as §1

OR10G7 (Homo sapiens) = biological target: T5, OR10G7 (Homo sapiens) (UniProt Q8NGN6)
T5 sequence (whole entry): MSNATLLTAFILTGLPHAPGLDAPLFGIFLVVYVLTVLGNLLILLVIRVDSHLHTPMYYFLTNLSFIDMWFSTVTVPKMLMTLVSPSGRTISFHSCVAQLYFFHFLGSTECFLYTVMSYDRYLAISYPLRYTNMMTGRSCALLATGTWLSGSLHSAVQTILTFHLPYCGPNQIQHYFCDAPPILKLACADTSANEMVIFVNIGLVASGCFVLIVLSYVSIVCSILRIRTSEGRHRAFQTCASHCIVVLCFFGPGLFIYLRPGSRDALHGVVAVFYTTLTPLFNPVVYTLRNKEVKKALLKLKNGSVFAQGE
In short: as §1

OR10G8 (Homo sapiens) = biological target: T6, OR10G8 (Homo sapiens) (UniProt Q8NGN5)
T6 sequence (whole entry): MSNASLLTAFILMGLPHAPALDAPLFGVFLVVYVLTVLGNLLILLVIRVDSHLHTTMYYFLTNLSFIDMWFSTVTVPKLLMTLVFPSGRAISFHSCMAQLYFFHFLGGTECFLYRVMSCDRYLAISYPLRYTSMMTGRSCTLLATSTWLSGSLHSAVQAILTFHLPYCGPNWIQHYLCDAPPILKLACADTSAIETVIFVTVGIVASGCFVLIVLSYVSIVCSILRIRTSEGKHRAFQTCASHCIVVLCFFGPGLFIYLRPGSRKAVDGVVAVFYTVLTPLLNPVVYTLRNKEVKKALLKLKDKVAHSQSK
In short: as §1

OR10G9 (Homo sapiens) = biological target: T7, OR10G9 (Homo sapiens) (UniProt Q8NGN4)
T7 sequence (whole entry): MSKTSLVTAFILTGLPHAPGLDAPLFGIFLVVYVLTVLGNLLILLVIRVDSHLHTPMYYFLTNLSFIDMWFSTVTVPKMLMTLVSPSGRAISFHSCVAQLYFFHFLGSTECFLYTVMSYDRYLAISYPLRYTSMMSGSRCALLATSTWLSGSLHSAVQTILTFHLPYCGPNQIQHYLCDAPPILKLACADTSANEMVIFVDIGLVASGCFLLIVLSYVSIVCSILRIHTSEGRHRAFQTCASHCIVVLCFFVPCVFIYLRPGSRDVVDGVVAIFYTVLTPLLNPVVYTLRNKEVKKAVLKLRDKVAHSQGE
In short: as §1

OR10H1 (Homo sapiens) = biological target: T8, OR10H1 (Homo sapiens) (UniProt Q9Y4A9)
T8 sequence (whole entry): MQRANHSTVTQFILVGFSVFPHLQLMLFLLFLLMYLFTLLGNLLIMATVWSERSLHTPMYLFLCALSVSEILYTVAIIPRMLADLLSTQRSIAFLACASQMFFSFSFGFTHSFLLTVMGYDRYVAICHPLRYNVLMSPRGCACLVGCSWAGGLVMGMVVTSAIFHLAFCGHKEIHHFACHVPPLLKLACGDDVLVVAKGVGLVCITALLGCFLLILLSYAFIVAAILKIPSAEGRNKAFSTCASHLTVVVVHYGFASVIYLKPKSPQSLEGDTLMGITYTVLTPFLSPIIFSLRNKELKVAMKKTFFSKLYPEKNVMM
In short: as §1

OR10H2 (Homo sapiens) = biological target: T9, OR10H2 (Homo sapiens) (UniProt O60403)
T9 sequence (whole entry): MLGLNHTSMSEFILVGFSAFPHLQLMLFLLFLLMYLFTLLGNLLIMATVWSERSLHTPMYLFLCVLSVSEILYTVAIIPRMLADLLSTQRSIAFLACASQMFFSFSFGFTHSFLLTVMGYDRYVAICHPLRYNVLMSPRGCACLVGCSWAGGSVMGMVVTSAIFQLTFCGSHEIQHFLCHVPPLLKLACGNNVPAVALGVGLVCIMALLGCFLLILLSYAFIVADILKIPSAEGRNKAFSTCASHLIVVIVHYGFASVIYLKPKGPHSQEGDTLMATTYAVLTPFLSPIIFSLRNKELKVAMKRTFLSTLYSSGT
In short: as §1

Measured: odorant receptor agonist call;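 also: active if original authors judged signal statistically different from baseline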

CCC(S)C(C)CO (centres undefined)
inactive: all assays above
